Screens (PubChem BioAssay)
Compounds with a hit are over-represented: about 2.8% of the library has one in this group of screens.
AI-2 QS modul – Vibrio harveyi AI-2 quorum sensing modulators, primary screen, JMH597 strain, luminescence/OD600 ratio | 300,000 compounds, 0.4% hits | AID 2094, 2009 | activity change, % at 7.5 µM | Vibrio harveyi JMH597 AI-2 luminescence/OD600 ratio, 9 h; active compounds read low; strain lacks LuxN and CqsS sensors; 0 = neutral-control median; in the data active = activity change below about -75%, passing the limit was not always enough;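 also: luminescence divided by OD600 gain over 9 h not by final OD600 alone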
PP1 counter – PP1-alpha phosphatase inhibitors, primary screen, counter-screen for PP5 inhibitor project, biochemical, fluorescence, OMFP substrate, single point; Serine/threonine-protein phosphatase PP1-alpha catalytic subunit (Homo sapiens), P62136; purified PP1alpha; inhibition, % at 6.7 µM; 320,000 compounds, 0.9% hits;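 active = inhibition above the mean inhibition of all tested compounds plus 3 SD, computed separately for each screening campaign, cut at about 15% in these data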
Target sequence (P62136 whole entry, looked up): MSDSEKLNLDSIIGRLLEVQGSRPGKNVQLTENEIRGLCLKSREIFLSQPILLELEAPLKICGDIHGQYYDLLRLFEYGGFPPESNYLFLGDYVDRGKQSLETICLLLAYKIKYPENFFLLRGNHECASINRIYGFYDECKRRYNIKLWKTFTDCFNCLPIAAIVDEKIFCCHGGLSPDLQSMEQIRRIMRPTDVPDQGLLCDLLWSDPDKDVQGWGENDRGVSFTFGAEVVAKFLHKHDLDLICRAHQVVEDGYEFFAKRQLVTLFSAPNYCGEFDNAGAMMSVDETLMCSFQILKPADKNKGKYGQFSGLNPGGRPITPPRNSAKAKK
p-CIP stab down – p/CIP-EGFP fusion destabilizers, primary screen, fluorescence, F442A cells; decrease of EGFP signal, % at 10 µM; Q05BA5; 290,000 compounds, 0.01% hits; 16 h; AID 1984, 2009;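 active = EGFP signal decrease of at least 30% at 10 µM or well 3 SD below plate mean, unless failing retest; inactive = the rest, including hits failing retest or dose response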
T cruzi inh – inhibitors of intracellular T. cruzi growth, primary screen, luminescence, NIH3T3 host cells; 300,000 compounds, 1.4% hits; T. cruzi beta-gal in NIH3T3, 90 h; inhibition, % (test concentration not listed);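 active = mean inhibition across valid replicates above about 55%, limit read from the data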;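 also: signal also drops with host cell toxicity which is not excluded here; 0% = plate median of DMSO wells and 100% = zero luminescence signal; higher percent means less beta-gal luminescence so fewer parasites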
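compound dosing = single 50 nL compound addition per well in DMSO | material = NIH/3T3 host cells with β-galactosidase reporter T. cruzi | input = 5,000 host fibroblasts per well | timing = ≥90 h infection period, 3 h prior cell attachment | read-out basis = percent inhibition of parasite-derived β-gal signal | detection = GalScreen β-gal luminescence, detergent lysis, 60 min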
UBC13 polyUb – UBC13 polyubiquitin chain formation inhibitors, primary screen, biochemical, TR-FRET, uHTS | Ubiquitin-conjugating enzyme E2 N (Homo sapiens), P61088 | inhibition, % at 20 µM | 330,000 compounds, 0.47% hits | AID 485273, 2010; in the data active = inhibition above about 45%, passing the limit was not always enough
Target sequence (P61088 whole entry, looked up): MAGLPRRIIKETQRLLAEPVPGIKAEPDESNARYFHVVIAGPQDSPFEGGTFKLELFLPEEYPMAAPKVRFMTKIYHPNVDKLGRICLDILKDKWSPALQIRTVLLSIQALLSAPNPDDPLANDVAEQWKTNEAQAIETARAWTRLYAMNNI
Starred values were filed as active, the others as inactive; . = not tested or not shown.

SMILES	AI-2 QS modul	PP1 counter	p-CIP stab down	T cruzi inh	UBC13 polyUb
Cc1ccc(C)c(S(=O)(=O)NCc2ccc(C(=O)N3CCC(Cc4ccccc4)CC3)cc2)c1	16	5	-10	64*	5
O=C(Nc1cccc([N+](=O)[O-])c1)C12CC3CC(C1)CC(n1cnc([N+](=O)[O-])n1)(C3)C2	12	1	-10	64*	3
COc1cccc(CN(C(=O)Cn2nnc(-c3ccccc3F)n2)C(C(=O)NC(C)(C)C)c2ccncc2)c1 (stereo unspecified)	20	-2	-15	8	-2
CC(C)C[C@@H](C(=O)NC1CCN(Cc2ccccc2)CC1)N1C(=O)N2CCc3c([nH]c4ccccc34)[C@@]2(C)C1=O	3	0	5	65*	35
CN=c1scc(-c2ccccc2F)n1/N=C(\C)c1cccnc1	23	1	-2	55*	5
COc1ccc2[nH]c3c(=O)n(/N=C/c4ccc(OC)c(CN5CCCC5)c4)c(C)nc3c2c1	30	7	-2	65*	12
Cc1ccc(C)c(N2CCN(CC(=O)Nc3ccc([N+](=O)[O-])cc3C(=O)Nc3ccccc3F)CC2)c1	32	9	-9	71*	-11
Cc1ccc(/C=N/NC(=O)NC23CC4CC(CC(C4)C2)C3)o1	13	1	0	.	-6
Cc1cnc(=O)[nH]c1SCc1ccc([N+](=O)[O-])cc1	31	-1	3	7	0
CCOc1ccc(OCC(=O)c2c(O)c3ccccc3oc2=O)cc1	35	-2	-13	-4	1
N#Cc1cc([N+](=O)[O-])ccc1Oc1cccc(/C=N/NC(=O)c2cccc(Cl)c2)c1	36	9	0	68*	-1
CCN1CCN(c2ccc(S(=O)(=O)N3CCCCC3)cc2NC(=O)c2cccc(C(F)(F)F)c2)CC1	20	1	.	68*	11
CCOC(=O)c1[nH]c2cc3c(cc2c1CCCN1C(=O)c2ccccc2C1=O)OCCO3	34	-2	-6	5	-1
CCCOc1ccc(C(=O)NNC(=S)NC(=O)c2ccccc2)cc1	-213*	0	1	19	-22
Cc1ccc(C)c(N/C(N)=N/c2nc(C)cc(C)n2)c1	29	-1	-3	65*	-4
CN(C)S(=O)(=O)c1cccc(NC(=S)N/N=C/c2cc(Br)ccc2O)c1	338	3	4	57*	-5
COc1ccc(C(=O)C2CCCN(Cc3sc(N4CCCC4)nc3Cl)C2)c(OC)c1 (stereo unspecified)	26	-1	-13	63*	8
COc1ccc(N2CCN(C(=O)c3ccc4c(c3)NC(=O)C(CSCc3ccc(C)cc3)N4)CC2)cc1 (stereo unspecified)	5	19*	-21	-22	-21
CCC(C)(C)NC(=O)C(C(C)C)N(CC1CCCO1)C(=O)CNS(=O)(=O)c1ccccc1 (stereo unspecified)	1	0	-8	-2	-6
CC(=O)c1sc2c(c1N)c(=O)[nH]c(=O)n2-c1ccccc1	2	-1	-6	-13	-5
COc1ccc(CCN(C)CC(=O)Nc2c(C)cc(C)cc2C)cc1OC	10	-1	-5	61*	1
COc1ccc(NC(=O)c2cc(C)nc3ccccc23)cc1S(=O)(=O)N1CCOCC1	.	.	.	.	4
CCCc1nc(C)cc(N2CCN(c3ccccc3)CC2)n1	11	-2	-8	10	5
Fc1cccc(Cc2noc(CN3CCCN(C4Cc5ccccc5C4)CC3)n2)c1	5	1	-10	57*	0
CCn1ncc(/C=N/NS(=O)(=O)c2ccc(Cl)cc2)c1C	12	0	5	2	-9
SMILES	AI-2 QS modul	PP1 counter	p-CIP stab down	T cruzi inh	UBC13 polyUb
C=CCOc1ccc(/C=C2\SC(=Nc3cccnc3)NC2=O)cc1	21	16*	-2	-15	-23
Cc1ccc(C)c(NC(=S)N(CCc2nc3cc(C)c(C)cc3[nH]2)Cc2cccnc2)c1	12	-4	-9	66*	-4
Cc1nnsc1NC(=O)OCc1ccc(C(F)(F)F)cc1	13	17*	-11	-10	-3
C=C(C)c1cccc(C(C)(C)NC(=O)NC2CCN(Cc3ccccc3)CC2)c1	10	-4	-11	55*	2
N#C/C(=C/c1cn(CC(=O)O)c2ccccc12)C(=O)NCc1ccccc1	7	-4	75*	-16	-16
C/C=C\C=C\C(=O)N1CC2(CC(c3cccc(NC(=O)COc4ccc(Cl)cc4)c3)=NO2)C[C@H]1C(N)=O (stereo partly specified)	28	-1	0	16	-19
CCSc1nc(-c2ccccc2)cc(=O)[nH]1	.	-1	.	.	0
CN(C)S(=O)(=O)c1ccc(C(=O)NNC(=O)C23CC4CC(CC(C4)C2)C3)cc1	.	.	.	.	4
COc1ccc(NC(=O)c2ccc3c(c2)C(=O)N(CC2CCCO2)C3=O)c(OC)c1 (stereo unspecified)	-2	0	2	-6	-2
COc1ccc(/C=C2\SC(=S)N(CCC(=O)N(CCO)Cc3ccccc3)C2=O)cc1OC	14	15	0	65*	4
CC(C)N1CCN(Cc2cccn2-c2ccccn2)CC1CCO (stereo unspecified)	24	-3	-16	-14	-1
COC(=O)C[C@H]1c2ccccc2S(=O)(=O)N1C(C)C	11	4	.	-1	2
COc1ccc(N2CCN(C(=O)c3ccc(Cn4c(=S)[nH]c5ccc(N6CCOCC6)cc5c4=O)cc3)CC2)cc1	23	9	-17	68*	-4
Cc1ccc2c(c1)C(c1ccccc1)N(C(=O)CC(C)C)CC(=O)N2 (stereo unspecified)	20	-4	-10	-5	-6
CC(C)Oc1cccc(C(=O)C2CCCN(Cc3ccc4nonc4c3)C2)c1 (stereo unspecified)	11	2	-15	51	7
COc1ccc(Nc2nc(N)nc(CSc3nc(C)cc(C)n3)n2)cc1	8	-6	-8	-1	4
CC(=O)Nc1ccc(C(=O)Nc2nc(-c3ccccn3)cs2)cc1	28	4	-1	19	-47
COC(=O)c1c(-c2ccc(C)cc2)csc1NC(=O)Cc1ccc(OC)c(OC)c1	28	.	-18	-11	.
COc1ccc(C2SCC(=O)N2CC23CC4CC(CC(C4)C2)C3)cc1 (stereo unspecified)	8	-1	-13	61*	-10
CCCCCc1ccc(OCCC[n+]2ccccc2)c(CCCCC)c1	9	0	-14	75*	30
CC1CC(C)CN(S(=O)(=O)c2ccc(C(=O)Nc3nnc(-c4cccs4)o3)cc2)C1 (stereo unspecified)	76	11	-2	24	-28
CCC(C)[C@H]1CN=C(N)N1CC1CCCCC1 (stereo partly specified)	8	0	.	31	8
CCn1c(=O)c(CCC(=O)N2CCN(c3ccccn3)CC2)c(C)c2c(C)nn(-c3cccc(C)c3)c21	14	-1	-1	58*	1
